Reference: ChEMBL document CHEMBL1142774, “Substituted tetraazaacenaphthylenes as potent CRF1 receptor antagonists for the treatment of depression and anxiety” (Bioorg Med Chem Lett, 2005)

Legend:
[1] = Displacement of [125I]o-CRF from recombinant human CRF receptors expressed in Chinese Hamster Ovary (CHO) cell membranes
[2] = Oral bioavailability in rat at 1 hr (dose 0.5 mg/kg i.v.); format: ADME, organism-based; conditions: in vivo, 1 mg/kg
Summary of the method: (§1)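 The pharmacokinetic study used Hans–Wistar rats. Each compound was given by the oral route at 1 mg/kg and by the intravenous route at 0.5 mg/kg. Plasma clearance and oral bioavailability were derived from these two administrations.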

[3] = Brain/Plasma ratio level at 1 hr after a intravenous dose 0.5 mg/kg in rats; format: ADME, organism-based; set-up: dose 0.5 mg/kg, route intravenous; conditions: rat, read-out: Penetration
Summary of the method: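 Hans–Wistar rats were given a single 0.5 mg/kg intravenous dose. Brain and plasma levels were measured at 1 h post-dose, and the brain/plasma ratio was taken from these levels.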

[4] = Plasma clearance at 1 hr after a intravenous dose 0.5 mg/kg in rats; format: ADME, organism-based; set-up: dose 0.5 mg/kg, route intravenous; conditions: rat; summary of the method: as §1

| Compound | Log IC50 [1] | bioavailability [2] | Kp at 1 h [3] | clearance [4] |
| --- | --- | --- | --- | --- |
| CCCC(CCC)n1cc2c3c(nc(C)nc31)N(c1ccc(C(F)(F)F)cc1C(F)(F)F)CC2 | -7.85 | 33% | 1.3 | 10 mL/min/kg |
| CCC(CC)n1cc2c3c(nc(C)nc31)N(c1ccc(C#N)cc1Cl)CC2 | -7.21 |  |  |  |
| CCC(CC)n1cc2c3c(nc(C)nc31)N(c1ccc(C(F)(F)F)cc1C(F)(F)F)CC2 | -7.58 |  |  |  |
| CCCC(CCC)n1cc2c3c(nc(C)nc31)N(c1ccc(C#N)cc1C)CC2 | -7.35 |  |  |  |
| CCC(CC)n1cc2c3c(nc(C)nc31)N(c1ccc(C#N)cc1C)CC2 | -7.57 |  |  |  |
| COCC(COC)Nc1nc(C)nc2c(-c3ccc(Cl)cc3Cl)c(C)nn12 | -7.42 |  |  |  |
| CCCC(CCC)N1CC2CCN(c3ccc(C(F)(F)F)cc3C(F)(F)F)c3nc(C)nc1c32 (stereo in doubt; 2ad) | -7.44 | 36% | 1.1 | 15 mL/min/kg |
| CCCC(CCC)N1CC2CCN(c3ccc(C(F)(F)F)cc3C(F)(F)F)c3nc(C)nc1c32 (stereo in doubt; 2ag) | -7.55 |  |  |  |
| CCCC(CCC)N1CC2CCN(c3ccc(C(F)(F)F)cc3C(F)(F)F)c3nc(C)nc1c32 (stereo in doubt; 2ah) | -7.84 |  |  |  |
| CCCCN(CC)c1nc(C)nc2c1c(C)cn2-c1c(C)cc(C)cc1C [CP-154526] | -7.76 |  |  |  |

More lines, now with the values ahead:

| Log IC50 [1] | bioavailability [2] | Kp at 1 h [3] | clearance [4] | Compound |
| --- | --- | --- | --- | --- |
| -7.16 |  |  |  | CCC(CC)N1CC2CCN(c3ccc(Cl)cc3Cl)c3nc(C)nc1c32 (stereo unspecified) |
| -5.35 |  |  |  | Cc1nc2c3c(n1)N(c1ccc(Cl)cc1Cl)CC3CCN2CC1CC1 (stereo unspecified) |
| -7.52 | 31% | 1.8 | 31 mL/min/kg | CCCC(CCC)N1CCC2CN(c3ccc(Cl)cc3Cl)c3nc(C)nc1c32 (stereo unspecified) |
| -6.74 |  |  |  | CCC(CC)N1CCC2CN(c3ccc(Cl)cc3Cl)c3nc(C)nc1c32 (stereo unspecified) |
| -5.9 |  |  |  | COCC(COC)N1CC2CCN(c3ccc(Cl)cc3Cl)c3nc(C)nc1c32 (stereo unspecified) |
| -7.39 |  |  |  | CCCC(CCC)N1CCC2CN(c3ccc(C(F)(F)F)cc3C(F)(F)F)c3nc(C)nc1c32 (stereo unspecified) |
| -7.65 | 14% | 2 | 32 mL/min/kg | CCCC(CCC)N1CC2CCN(c3ccc(Cl)cc3Cl)c3nc(C)nc1c32 (stereo in doubt; 2ac) |
| -7.96 |  |  |  | CCCC(CCC)N1CC2CCN(c3ccc(Cl)cc3Cl)c3nc(C)nc1c32 (stereo in doubt; 2ae) |
| -7.89 |  |  |  | CCCC(CCC)N1CC2CCN(c3ccc(Cl)cc3Cl)c3nc(C)nc1c32 (stereo in doubt; 2af) |
